# Reference: ChEMBL document CHEMBL3877295, “Discovery of novel 3-hydroxypicolinamides as selective inhibitors of HIV-1 integrase-LEDGF/p75 interaction” (Eur J Med Chem, 2017)
# Columns and labels:
# [1] = Inhibition of HIV1 His6-tagged integrase/FLAG-tagged LEDGF/p75 protein-protein interaction expressed in Escherichia coli BL21(DE3) preincubated with integrase for 30 mins followed by LEDGF/p75 addition measured after 60 mins by AlphaScreen assay
# In short: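 His6-integrase (300 nM final) preincubated with compound […] for 30 min at 4 °C. FLAG-LEDGF/p75 (300 nM final) added for 60 min at 4 °C. Ni-chelate donor and anti-FLAG acceptor beads (20 µg/mL each) added for 1 h at 30 °C, then acceptor emission read.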
# [2] = Inhibition of HIV1 recombinant GST/His-tagged integrase strand transfer activity expressed in Escherichia coli BL21(DE3) using 5'-end 32P labeled linear 21-mer substrate preincubated for 30 mins followed by substrate addition measured after 1 hr by PAGE analysis; set-up: species or system Human immunodeficiency virus 1
# In short: (§1)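 Recombinant wild-type integrase (200 nM final) preincubated with inhibitor in 50 mM NaCl, 1 mM HEPES pH 7.5, 10% glycerol, 7.5 mM MnCl2, 0.1 mg/mL BSA. Substrate: 21-mer top strand 5'-labelled with [γ-32P]ATP by T4 polynucleotide kinase, kinase heat-killed at 95 °C for 15 min, annealed to 1.5-fold molar excess bottom strand, and spin-column cleaned.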
# [3] = Inhibition of HIV1 recombinant GST/His-tagged integrase 3'-processing activity expressed in Escherichia coli BL21(DE3) assessed as reduction in 19-mer product using 5'-end 32P labeled linear 21-mer substrate preincubated for 30 mins followed by substrate addition measured after 1 hr by PAGE analysis; set-up: species or system Human immunodeficiency virus 1; in short: as §1
# [4] = test system: Human immunodeficiency virus 1; assay: Antiviral activity against HIV1 3B infected in human MT4 cells assessed as reduction in virus-induced cytopathic effect by MTT assay; format: functional, cell-based; conditions: Human immunodeficiency virus 1, 3B
# [5] = Inhibition of HIV1 GST-tagged integrase and His6-tagged integrase mutant dimerization expressed in Escherichia coli BL21(DE3) after overnight incubation by AlphaScreen assay; set-up: species or system Human immunodeficiency virus 1
# [6] = Cytotoxicity against human MT4 cells assessed as reduction in cell viability after 72 hrs by MTT assay; format: toxicity, cell-based
# [7] = Therapeutic Index, ratio of CC50 for human C8166 cells to EC50 for HIV1 3B infected in human C8166 cells; format: cell-based; conditions: read-out: Ratio CC50/EC50
# [8] = Cytotoxicity against human C8166 cells assessed as reduction in cell viability after 72 hrs by MTT assay; format: toxicity, cell-based
# [9] = test system: Human immunodeficiency virus 1; assay: Antiviral activity against HIV1 3B infected in human C8166 cells assessed as reduction in virus-induced cytopathic effect by MTT assay; format: functional, cell-based; conditions: Human immunodeficiency virus 1, 3B
# [10] = Therapeutic Index, ratio of CC50 for human MT4 cells to EC50 for HIV1 3B infected in human MT4 cells; format: cell-based; conditions: read-out: Ratio CC50/EC50
Structure (SMILES),IC50 [1] [µM],IC50 [2] [µM],IC50 [3] [µM],EC50 [4] [µM],IC50 [5] [µM],CC50 at 72 h [6] [µM],selectivity ratio [7],CC50 at 72 h [8] [µM],EC50 [9] [µM],selectivity ratio [10]
Nc1cccc(C(=O)NCc2ccco2)c1O,51,> 100,,,,,,,,
COc1cccnc1C(=O)NCc1ccc(F)cc1,> 20,> 20,> 20,,,,,,,
CCCCN(Cc1ccc(F)cc1)C(=O)c1ncccc1O,12,> 20,> 20,> 330,14,> 660,,,,
O=C(NCc1cccs1)c1ncccc1O,7.5,> 20,> 20,,8,,2.9,218,75.6,
CCCCNC(=O)c1ncccc1O,> 20,> 20,> 20,,,,,> 1000,> 500,
O=c1oc2cccnc2c(=O)n1Cc1ccc(F)cc1,> 20,> 20,> 20,73.5,,311,,,,4.3
O=C(NCc1ccc(C(F)(F)F)cc1)c1ncccc1O,> 20,> 20,> 20,,,,< 1,31.4,43.2,
O=C(NCc1ccco1)c1ncccc1O,2.4,> 20,> 20,,10,,2.1,575,269,
O=c1oc2cccnc2c(=O)n1Cc1cccs1,> 20,> 20,> 20,69.9,,363,,,,5.2
O=C(NCc1cccc2ccccc12)c1ncccc1O,> 20,> 20,> 20,,,,1.5,88.8,58.2,
CC(C)CCN(Cc1ccc(F)cc1)C(=O)c1ncccc1O,> 20,> 20,> 20,68.6,,268,,,,3.9
CC(C)CN(Cc1ccc(F)cc1)C(=O)c1ncccc1O,> 20,> 20,> 20,270,,247,,,,< 1
O=C(NCc1ccc(F)cc1)c1cc(O)ccn1,> 20,> 20,> 20,,,,,,,
O=C(NCc1ccc(F)cc1)c1ncccc1F,> 20,> 20,> 20,,,,,,,
O=C(NCc1ccc(F)cc1)c1ccccn1,> 20,> 20,> 20,,,,,,,
O=C(NCc1ccc(F)cc1)c1ncccc1O,8.6,> 20,> 20,,6.1,,1.5,114,77.6,
O=C(NCc1ccc(F)c(Cl)c1)c1ncccc1O,4.2,> 20,> 20,,,,16,310,19.2,
O=C(NCc1ccc([N+](=O)[O-])cc1)c1ncccc1O,4,> 20,> 20,,,,4.8,127,26.4,
O=C(NCc1ccco1)c1cccnc1O,> 100,,,,,,,,,
O=C(Nc1ccc(F)cc1)c1ncccc1O,8,> 20,> 20,,,,> 45,> 860,19.4,
Nc1ccc(CNC(=O)c2ncccc2O)cc1,1.7,> 20,> 20,,4,,> 2.3,> 596,260,
O=C(NCc1ccc(F)cc1)c1ccc(O)cn1,> 20,> 20,> 20,,,,,,,
O=C(NCc1ccc2[nH]ccc2c1)c1ncccc1O,4.6,> 20,> 20,,8,,2,138,70,
O=C(NCc1ccc(F)cc1)c1nc(N2CCCCS2(=O)=O)c2cccnc2c1O,,0.0008,0.0054,,,,52800,123,0.00233,
O=C(NCC1CCCCC1)c1ncccc1O,19,> 20,> 20,,,,2.1,137,66.2,
O=C(NCc1ccc(F)cc1)c1cccc(O)n1,> 20,> 20,> 20,,,,,,,
C=C(C)CN(Cc1ccc(F)cc1)C(=O)c1ncccc1O,> 20,> 20,> 20,279,,272,,,,< 1
COc1cc(CNC(=O)c2ncccc2O)cc(OC)c1OC,2.5,> 20,> 20,,9.8,,> 9,> 500,58.7,
